Assay results as given in ChEMBL document CHEMBL4811231, “Discovery and structural optimization of 3-O-β-chacotriosyl oleanane-type triterpenoids as potent entry inhibitors of SARS-CoV-2 virus infections” (Eur J Med Chem, 2021).
pIC50, pKd: −log10 of the molar value.

Assays:
[1] = Cytotoxicity against human 293T/ACE2 cells measured after 48 hrs by MTT assay; format: cell-based; details: 293t/ace2, 48 h
How it was run: (§1)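 MTT assay on monolayers of 293T-ACE2 or Vero-E6 cells. Cells were rinsed with PBS and exposed to compound for 48 h, then given 0.5 mg/mL MTT for 4 h at 37 °C. Formazan was dissolved in DMSO and absorbance read at 570 nm.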

[2] = Selectivity index, ratio of CC50 for cytotoxicity against human 293T/ACE2 cells to IC50 for SARS-CoV-2 spike glycoprotein S inhibition; format: toxicity, cell-based; details: read-out: Selectivity Index
[3] = Binding affinity to SARS-CoV-2 spike glycoprotein S1 measured by Surface plasmon resonance; design: species or system Severe acute respiratory syndrome-related coronavirus
How it was run: (§2)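 Compound was immobilised on the chip by photo-crosslinking. Recombinant SARS-CoV-2 S-trimer, S1 or S2 protein was injected at a series of concentrations in PBST (0.1% Tween 20, pH 7.4) at 4 °C. Binding lasted 600 s and dissociation 360 s, at 0.5 µL/s. The chip was regenerated with glycine-HCl pH 2.0.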

[4] = Antiviral activity against SARS-CoV-2 Wuhan-HU-1 preincubated for 1 hr with African green monkey VeroE6 cells assessed as inhibition of viral infection by measuring total RNA after 24 hrs by qPCR analysis; format: functional, cell-based, Vero E6; details: Severe acute respiratory syndrome-related coronavirus, Wuhan-HU-1, Vero C1008
[5] = Inhibition of SARS-CoV-2 spike glycoprotein S1 binding to human ACE2 receptor in co-transfected human HEK293T cells at 40 uM measured by Co-immunoprecipitation based Western blot assay; format: cell-based, Severe acute respiratory syndrome-related coronavirus
How it was run: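 293T cells were co-transfected with ACE2-Flag and SARS-S plasmids, and total protein was extracted after 48 h. Lysates were immunoprecipitated overnight with protein A Sepharose and anti-Flag antibody (mouse IgG as control). Proteins were run on 10% PAGE and blotted with anti-Flag and anti-SARS-CoV-S antibodies plus an HRP secondary.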

Vero C1008 = assay: Cytotoxicity against African Green monkey Vero E6 cells measured after 48 hrs by MTT assay; format: cell-based; details: chlorocebus sabaeus, vero c1008, 48 h; how it was run: as §1
Vero E6 [6] = assay: Antiviral activity against SARS-CoV-2 Wuhan-HU-1 infection on African green monkey Vero E6 cells assessed by viral nucleoprotein expression at 0.55 to 15 uM measured after 48 hrs by DAPI staining based indirect immunoflourescence microscopy relative to control; format: functional, cell-based; details: Severe acute respiratory syndrome-related coronavirus, dose 0.55-15 µM
Vero E6 [7] = assay: Inhibition of SARS-CoV-2 spike glycoprotein S2 in human HEK293T cells transfected with pAAV-IRES-GFP-SARS-CoV-2 S assessed as inhibition of membrane fusion to african green monkey Vero E6 cells […] pretreated at 2.5 to 20 uM for 30 mins measured after 24 hrs by cell-cell fusion based fluorescence microscopy; details: Severe acute respiratory syndrome-related coronavirus, dose 2.5-20 µM
How it was run: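 Effector HEK-293T cells were transfected with pAAV-IRES-GFP-SARS-CoV-2 S, or with empty pAAV-IRES-GFP as vehicle. They were pretreated with compound for 30 min and overlaid on Vero-E6 target cells seeded 6 h earlier (20,000/well). After 24 h, three random fields were imaged by fluorescence microscopy.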

[8] = Binding affinity to SARS-CoV-2 spike glycoprotein S2 measured by Surface plasmon resonance; design: species or system Severe acute respiratory syndrome-related coronavirus; how it was run: as §2

| Structure (SMILES) | CC50 [1] [µM] | selectivity ratio [2] | also measured |
| --- | --- | --- | --- |
| O=C(/C=C/c1ccc(O)c2oc(-c3ccc(O)c(O)c3)cc12)O[C@H](Cc1ccc(O)c(O)c1)C(=O)O | > 100 | > 26 | – |
| COc1ccccc1CNC(=O)[C@]12CCC(C)(C)C[C@H]1C1=CC[C@@H]3[C@@]4(C)CC[C@H](O[C@@H]5O[C@H](CO)[C@@H](O[C@@H]6O[C@@H](C)[C@H](O)[C@@H](O)[C@H]6O)[C@H](O)[C@H]5O[C@@H]5O[C@@H](C)[C@H](O)[C@@H](O)[C@H]5O)C(C)(C)[C@@H]4CC[C@@]3(C)[C@]1(C)CC2 | 33.4 | 2 | – |
| C[C@@H]1O[C@@H](O[C@H]2[C@H](O[C@H]3CC[C@]4(C)[C@H]5CC=C6[C@@H]7CC(C)(C)CC[C@]7(C(=O)NCCCc7ccccc7)CC[C@@]6(C)[C@]5(C)CC[C@H]4C3(C)C)O[C@H](CO)[C@@H](O[C@@H]3O[C@@H](C)[C@H](O)[C@@H](O)[C@H]3O)[C@@H]2O)[C@H](O)[C@H](O)[C@H]1O | > 100 | > 7.66 | – |
| C[C@@H]1O[C@@H](O[C@H]2[C@H](O[C@H]3CC[C@]4(C)[C@H]5CC=C6[C@@H]7CC(C)(C)CC[C@]7(C(=O)NCc7cccs7)CC[C@@]6(C)[C@]5(C)CC[C@H]4C3(C)C)O[C@H](CO)[C@@H](O[C@@H]3O[C@@H](C)[C@H](O)[C@@H](O)[C@H]3O)[C@@H]2O)[C@H](O)[C@H](O)[C@H]1O | 34.9 | 5.92 | – |
| COc1cccc(NC(=O)[C@]23CCC(C)(C)C[C@H]2C2=CC[C@@H]4[C@@]5(C)CC[C@H](O[C@@H]6O[C@H](CO)[C@@H](O[C@@H]7O[C@@H](C)[C@H](O)[C@@H](O)[C@H]7O)[C@H](O)[C@H]6O[C@@H]6O[C@@H](C)[C@H](O)[C@@H](O)[C@H]6O)C(C)(C)[C@@H]5CC[C@@]4(C)[C@]2(C)CC3)c1 | > 100 | > 12 | – |
| C[C@@H]1O[C@@H](O[C@H]2[C@H](O[C@H]3CC[C@]4(C)[C@H]5CC=C6[C@@H]7CC(C)(C)CC[C@]7(C(=O)NCCc7ccccc7)CC[C@@]6(C)[C@]5(C)CC[C@H]4C3(C)C)O[C@H](CO)[C@@H](O[C@@H]3O[C@@H](C)[C@H](O)[C@@H](O)[C@H]3O)[C@@H]2O)[C@H](O)[C@H](O)[C@H]1O | > 100 | > 13.6 | – |
| COc1ccccc1NC(=O)[C@]12CCC(C)(C)C[C@H]1C1=CC[C@@H]3[C@@]4(C)CC[C@H](O[C@@H]5O[C@H](CO)[C@@H](O[C@@H]6O[C@@H](C)[C@H](O)[C@@H](O)[C@H]6O)[C@H](O)[C@H]5O[C@@H]5O[C@@H](C)[C@H](O)[C@@H](O)[C@H]5O)C(C)(C)[C@@H]4CC[C@@]3(C)[C@]1(C)CC2 | 31.2 | 5.64 | – |
| C[C@@H]1O[C@@H](O[C@H]2[C@H](O[C@H]3CC[C@]4(C)[C@H]5CC=C6[C@@H]7CC(C)(C)CC[C@]7(C(=O)NCc7ccccc7F)CC[C@@]6(C)[C@]5(C)CC[C@H]4C3(C)C)O[C@H](CO)[C@@H](O[C@@H]3O[C@@H](C)[C@H](O)[C@@H](O)[C@H]3O)[C@@H]2O)[C@H](O)[C@H](O)[C@H]1O | > 100 | > 17.6 | – |
| C[C@@H]1O[C@@H](O[C@H]2[C@H](O[C@H]3CC[C@]4(C)[C@H]5CC=C6[C@@H]7CC(C)(C)CC[C@]7(C(=O)Nc7ccccc7)CC[C@@]6(C)[C@]5(C)CC[C@H]4C3(C)C)O[C@H](CO)[C@@H](O[C@@H]3O[C@@H](C)[C@H](O)[C@@H](O)[C@H]3O)[C@@H]2O)[C@H](O)[C@H](O)[C@H]1O | 33.5 | 1.85 | – |
| C[C@@H]1O[C@@H](O[C@H]2[C@H](O[C@H]3CC[C@]4(C)[C@H]5CC=C6[C@@H]7CC(C)(C)CC[C@]7(C(=O)N(C)Cc7ccccc7)CC[C@@]6(C)[C@]5(C)CC[C@H]4C3(C)C)O[C@H](CO)[C@@H](O[C@@H]3O[C@@H](C)[C@H](O)[C@@H](O)[C@H]3O)[C@@H]2O)[C@H](O)[C@H](O)[C@H]1O | 37.6 | 4.84 | – |
| C[C@@H]1O[C@@H](O[C@H]2[C@H](O[C@H]3CC[C@]4(C)[C@H]5CC=C6[C@@H]7CC(C)(C)CC[C@]7(C(=O)NCc7ccccc7Br)CC[C@@]6(C)[C@]5(C)CC[C@H]4C3(C)C)O[C@H](CO)[C@@H](O[C@@H]3O[C@@H](C)[C@H](O)[C@@H](O)[C@H]3O)[C@@H]2O)[C@H](O)[C@H](O)[C@H]1O | > 100 | > 8.51 | – |
| C[C@@H]1O[C@@H](O[C@H]2[C@H](O[C@H]3CC[C@]4(C)[C@H]5CC=C6[C@@H]7CC(C)(C)CC[C@]7(C(=O)NCc7ccccc7Cl)CC[C@@]6(C)[C@]5(C)CC[C@H]4C3(C)C)O[C@H](CO)[C@@H](O[C@@H]3O[C@@H](C)[C@H](O)[C@@H](O)[C@H]3O)[C@@H]2O)[C@H](O)[C@H](O)[C@H]1O | > 100 | > 15.8 | – |
| C[C@@H]1O[C@@H](O[C@H]2[C@H](O[C@H]3CC[C@]4(C)[C@H]5CC=C6[C@@H]7CC(C)(C)CC[C@]7(C(=O)Nc7ccccc7Cl)CC[C@@]6(C)[C@]5(C)CC[C@H]4C3(C)C)O[C@H](CO)[C@@H](O[C@@H]3O[C@@H](C)[C@H](O)[C@@H](O)[C@H]3O)[C@@H]2O)[C@H](O)[C@H](O)[C@H]1O | 31.7 | 5.06 | – |
| C[C@@H]1O[C@@H](O[C@H]2[C@H](O[C@H]3CC[C@]4(C)[C@H]5CC=C6[C@@H]7CC(C)(C)CC[C@]7(C(=O)NCc7ccccc7)CC[C@@]6(C)[C@]5(C)CC[C@H]4C3(C)C)O[C@H](CO)[C@@H](O[C@@H]3O[C@@H](C)[C@H](O)[C@@H](O)[C@H]3O)[C@@H]2O)[C@H](O)[C@H](O)[C@H]1O | > 100 | > 22.9 | pKd [3]: 2.43; pIC50 [4]: 6.01; Kd [5]: Active; Activity (Vero C1008): Non-Toxic; inhibition (Vero E6 [6]): Dose-Dependent Effect; inhibition (Vero E6 [7]): Dose-Dependent Effect; pKd [8]: 5.67 |
| COc1ccc(NC(=O)[C@]23CCC(C)(C)C[C@H]2C2=CC[C@@H]4[C@@]5(C)CC[C@H](O[C@@H]6O[C@H](CO)[C@@H](O[C@@H]7O[C@@H](C)[C@H](O)[C@@H](O)[C@H]7O)[C@H](O)[C@H]6O[C@@H]6O[C@@H](C)[C@H](O)[C@@H](O)[C@H]6O)C(C)(C)[C@@H]5CC[C@@]4(C)[C@]2(C)CC3)cc1 | > 100 | > 10 | – |
| C[C@@H]1O[C@@H](O[C@H]2[C@H](O[C@H]3CC[C@]4(C)[C@H]5CC=C6[C@@H]7CC(C)(C)CC[C@]7(C(=O)OCc7ccccc7)CC[C@@]6(C)[C@]5(C)CC[C@H]4C3(C)C)O[C@H](CO)[C@@H](O[C@@H]3O[C@@H](C)[C@H](O)[C@@H](O)[C@H]3O)[C@@H]2O)[C@H](O)[C@H](O)[C@H]1O | 21.6 | 1.29 | – |
